Results published in ChEMBL document CHEMBL1138224, “Design, synthesis, and biological evaluation of peptidomimetic inhibitors of factor XIa as novel anticoagulants” (J Med Chem, 2006).

How the values were obtained:
Prothrombin = Prothrombin (Homo sapiens, UniProt P00734); assay: Inhibition of thrombin
Coagulation factor XI = Coagulation factor XI (Homo sapiens, UniProt P03951); assay: Inhibition of factor 11a
Coagulation factor X = Coagulation factor X (Homo sapiens, UniProt P00742); assay: Inhibition of factor 10a
Sequence of Coagulation factor X (P00742 41-179 limits assumed): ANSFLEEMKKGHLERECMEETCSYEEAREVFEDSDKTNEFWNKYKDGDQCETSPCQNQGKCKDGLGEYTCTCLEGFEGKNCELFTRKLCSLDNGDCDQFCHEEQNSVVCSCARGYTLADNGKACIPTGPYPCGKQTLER
Sequence of Coagulation factor X (P00742 235-488 limits assumed): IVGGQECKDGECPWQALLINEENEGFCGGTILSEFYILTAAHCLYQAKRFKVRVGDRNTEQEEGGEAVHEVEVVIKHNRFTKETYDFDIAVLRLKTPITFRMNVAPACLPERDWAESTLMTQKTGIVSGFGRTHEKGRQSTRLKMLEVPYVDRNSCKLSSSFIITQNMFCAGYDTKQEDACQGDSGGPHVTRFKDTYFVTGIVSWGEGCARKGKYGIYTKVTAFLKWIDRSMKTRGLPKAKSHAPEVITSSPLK

Plasma [1] = assay: Anticoagulant activity in human plasma measured by activated […] time; type: functional
Procedure, shortened: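 Activated partial thromboplastin time in human plasma. Plasma was incubated with compound for 2 min. aPTT reagent was added and incubated 3 min. Prewarmed 30 mM CaCl2 was added and clotting was read up to 300 s. The concentration doubling clotting time was taken from the dose-response curve.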

Plasma [2] = assay: Anticoagulant activity in human plasma measured by prothrombin time; type: functional
Procedure, shortened: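 Human plasma with compound prewarmed 3 min at 37 °C, then prewarmed thromboplastin reagent containing calcium added; clotting read over 300 s. Concentration doubling clotting time (2× PT) derived from dose-response curve.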

[3] = Clearance in iv dosed rat; type: ADME, organism-based; conditions: in vivo
Coagulation factor VII = target: T1, Coagulation factor VII (Homo sapiens, UniProt P08709); assay: Inhibition of factor 7a
T1 sequence (P08709 whole entry): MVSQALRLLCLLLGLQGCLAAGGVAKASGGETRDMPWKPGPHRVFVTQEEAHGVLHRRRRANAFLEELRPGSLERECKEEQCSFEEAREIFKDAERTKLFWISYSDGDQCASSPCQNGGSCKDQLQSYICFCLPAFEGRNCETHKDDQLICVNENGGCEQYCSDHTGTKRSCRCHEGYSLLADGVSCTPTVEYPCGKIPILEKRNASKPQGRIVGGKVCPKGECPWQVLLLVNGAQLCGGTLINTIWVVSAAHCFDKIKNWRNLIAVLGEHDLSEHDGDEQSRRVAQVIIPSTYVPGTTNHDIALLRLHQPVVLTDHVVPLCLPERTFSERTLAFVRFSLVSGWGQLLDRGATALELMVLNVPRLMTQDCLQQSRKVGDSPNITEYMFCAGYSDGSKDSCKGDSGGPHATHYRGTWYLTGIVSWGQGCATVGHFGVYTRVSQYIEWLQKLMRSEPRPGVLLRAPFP

[4] = target: Vitamin K-dependent protein C (Homo sapiens, UniProt P04070); assay: Inhibition of activated protein C
Sequence of Vitamin K-dependent protein C (P04070 43-197 limits assumed): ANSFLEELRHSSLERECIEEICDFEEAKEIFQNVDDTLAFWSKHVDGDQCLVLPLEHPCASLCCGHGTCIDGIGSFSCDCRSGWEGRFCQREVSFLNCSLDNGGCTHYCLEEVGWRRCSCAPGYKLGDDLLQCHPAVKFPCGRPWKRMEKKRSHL
Sequence of Vitamin K-dependent protein C (P04070 212-461 limits assumed): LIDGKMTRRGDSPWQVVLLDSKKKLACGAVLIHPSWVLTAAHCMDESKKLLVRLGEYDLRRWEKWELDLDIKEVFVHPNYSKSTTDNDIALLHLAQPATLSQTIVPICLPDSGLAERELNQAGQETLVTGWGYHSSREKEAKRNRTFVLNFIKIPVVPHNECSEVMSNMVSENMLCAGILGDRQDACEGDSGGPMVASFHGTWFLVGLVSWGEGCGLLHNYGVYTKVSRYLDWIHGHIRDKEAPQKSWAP

[5] = Half life in iv dosed rat; type: ADME, organism-based; conditions: in vivo
[6] = Volume of distribution in iv dosed rat; type: ADME, organism-based; conditions: in vivo, read-out: Vdss
Plasma kallikrein = Plasma kallikrein (Homo sapiens, UniProt P03952); assay: Inhibition of plasma kallikrein; type: cell-free
Sequence of Plasma kallikrein (P03952 20-390 limits assumed): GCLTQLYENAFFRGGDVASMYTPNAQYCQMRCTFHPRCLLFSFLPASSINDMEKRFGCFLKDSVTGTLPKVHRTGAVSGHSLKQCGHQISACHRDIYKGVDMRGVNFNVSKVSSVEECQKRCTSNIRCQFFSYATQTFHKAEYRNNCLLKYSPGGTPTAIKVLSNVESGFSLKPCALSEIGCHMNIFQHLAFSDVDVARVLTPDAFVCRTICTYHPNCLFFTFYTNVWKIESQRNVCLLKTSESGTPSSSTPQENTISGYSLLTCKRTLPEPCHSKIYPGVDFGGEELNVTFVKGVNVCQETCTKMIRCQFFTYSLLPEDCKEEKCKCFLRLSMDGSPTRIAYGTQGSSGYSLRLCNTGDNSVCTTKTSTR
Sequence of Plasma kallikrein (P03952 391-638 limits assumed): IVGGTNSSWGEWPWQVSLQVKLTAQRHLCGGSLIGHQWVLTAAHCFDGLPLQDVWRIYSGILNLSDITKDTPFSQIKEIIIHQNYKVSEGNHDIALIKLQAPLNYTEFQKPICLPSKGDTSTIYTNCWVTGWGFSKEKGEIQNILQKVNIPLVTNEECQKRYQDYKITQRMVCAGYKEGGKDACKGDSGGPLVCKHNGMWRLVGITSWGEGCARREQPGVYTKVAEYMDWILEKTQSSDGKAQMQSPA

Sequence of Coagulation factor XI (P03951 19-387 limits assumed): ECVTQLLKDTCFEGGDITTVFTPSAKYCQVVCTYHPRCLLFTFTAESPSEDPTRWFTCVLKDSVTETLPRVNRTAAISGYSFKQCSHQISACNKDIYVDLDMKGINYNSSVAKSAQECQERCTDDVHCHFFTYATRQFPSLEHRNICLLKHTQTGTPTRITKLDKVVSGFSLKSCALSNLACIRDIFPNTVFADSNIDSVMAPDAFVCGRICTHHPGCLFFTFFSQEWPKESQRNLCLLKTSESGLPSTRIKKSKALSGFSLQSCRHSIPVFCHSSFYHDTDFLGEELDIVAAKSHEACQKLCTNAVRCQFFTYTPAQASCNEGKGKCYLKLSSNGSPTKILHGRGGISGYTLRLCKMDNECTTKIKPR
Sequence of Coagulation factor XI (P03951 388-625 limits assumed): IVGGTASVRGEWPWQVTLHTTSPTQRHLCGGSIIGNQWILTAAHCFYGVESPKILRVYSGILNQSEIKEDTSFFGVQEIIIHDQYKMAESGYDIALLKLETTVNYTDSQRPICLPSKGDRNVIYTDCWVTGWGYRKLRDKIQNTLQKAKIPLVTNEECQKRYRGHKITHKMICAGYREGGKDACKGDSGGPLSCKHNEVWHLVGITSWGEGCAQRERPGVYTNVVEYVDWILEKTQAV

## CCC(C)[C@H](NC(=O)[C@H](CC(C)C)NC(=O)NCc1ccc(Cl)c(Cl)c1)C(=O)N[C@@H](CCCN=C(N)N)C(=O)c1nccs1 (some centres undefined)
Prothrombin
  IC50: 2600 nM
Coagulation factor XI
  IC50: 76 nM
Coagulation factor X
  IC50: 85 µM

## CC(C)[C@H](NC(=O)[C@@H](NC(=O)N[C@@H](C)c1ccc(Br)cc1)C1CCCCC1)C(=O)N[C@@H](CCCN=C(N)N)C(=O)c1nccs1
Prothrombin
  IC50: 5600 nM
Coagulation factor XI
  IC50: 132 nM
Coagulation factor X
  IC50: 14.9 µM

## CC(C)C[C@H](NC(=O)NCc1ccc(Cl)c(Cl)c1)C(=O)N[C@@H](Cc1ccc(O)cc1)C(=O)N[C@@H](CCCNC(=N)N)C(=O)c1nccs1
Prothrombin
  IC50: 1000 nM
Coagulation factor XI
  IC50: 200 nM
Coagulation factor X
  IC50: 1.7 µM

## CC(C)[C@H](NC(=O)[C@H](Cc1cccnc1)NC(=O)N[C@@H](C)c1ccc(F)cc1)C(=O)N[C@@H](CCCNC(=N)N)C(=O)c1nccs1
Prothrombin
  IC50: 606 nM
Coagulation factor XI
  IC50: 533 nM

## CC(C)[C@H](NC(=O)[C@@H](NC(=O)N[C@H](C)c1ccc(Br)cc1)C1CCCCC1)C(=O)N[C@@H](CCCNC(=N)N)C(=O)c1nccs1
Prothrombin
  IC50: 976 nM
Coagulation factor XI
  IC50: 10 nM
Plasma [1]
  2aPTT: 15.4 µM
Plasma [2]
  2PT: 178.6 µM
Coagulation factor X
  IC50: 2.7 µM

## CC(=O)N[C@@H](CC(C)C)C(=O)N[C@H](C(=O)N[C@@H](CCCN=C(N)N)C(=O)c1nccs1)C(C)C
Prothrombin
  IC50: > 200000 nM
Coagulation factor X
  IC50: > 200 µM

## CC(C)[C@H](NC(=O)[C@H](Cc1c[nH]c2ccccc12)NC(=O)N[C@H](C)c1ccc(Br)cc1)C(=O)N[C@@H](CCCNC(=N)N)C(=O)c1nccs1
Prothrombin
  IC50: 710 nM
Coagulation factor XI
  IC50: 29 nM
Coagulation factor X
  IC50: 2.1 µM

## CC(C)C[C@H](NC(=O)NCc1ccc(Cl)c(Cl)c1)C(=O)N[C@@H](C)C(=O)N[C@@H](CCCNC(=N)N)C(=O)c1nccs1
Prothrombin
  IC50: 10000 nM
Coagulation factor XI
  IC50: 920 nM
Coagulation factor X
  IC50: 22 µM

## CC(C)[C@H](NC(=O)[C@H](CC(N)=O)NC(=O)N[C@H](C)c1ccc(Br)cc1)C(=O)N[C@@H](CCCNC(=N)N)C(=O)c1nccs1
Prothrombin
  IC50: 400 nM
Coagulation factor XI
  IC50: 8 nM
Plasma [1]
  2aPTT: 0.56 µM
Plasma [2]
  2PT: 26.3 µM
Coagulation factor X
  IC50: 1.6 µM

## CC(C)[C@H](NC(=O)[C@H](CCCNC(N)=O)NC(=O)N[C@H](C)c1ccc(Br)cc1)C(=O)N[C@@H](CCCNC(=N)N)C(=O)c1nccs1
Prothrombin
  IC50: 1100 nM
Coagulation factor XI
  IC50: 30 nM
Plasma [1]
  2aPTT: 1.35 µM
Plasma [2]
  2PT: 48.6 µM
Coagulation factor X
  IC50: 1.9 µM

## CC(C)[C@H](NC(=O)[C@H](Cc1ccccc1)NNC(=O)NCc1ccc(Cl)c(Cl)c1)C(=O)N[C@@H](CCCNC(=N)N)C(=O)c1nccs1
Prothrombin
  IC50: 6700 nM
Coagulation factor XI
  IC50: 90 nM
Coagulation factor X
  IC50: 14.2 µM

## CC(C)[C@H](NC(=O)[C@H](Cc1ccccc1)NNS(=O)(=O)c1ccc(Cl)c(Cl)c1)C(=O)N[C@@H](CCCNC(=N)N)C(=O)c1nccs1
Coagulation factor XI
  IC50: 2300 nM

## CC(C)[C@H](NC(=O)[C@H](Cc1ccc(O)cc1)NC(=O)N[C@H](C)c1ccc(Br)cc1)C(=O)N[C@@H](CCCN=C(N)N)C(=O)c1nccs1
[3]
  clearance: 32 mL/min/kg
Coagulation factor VII
  IC50: 38 µM
Prothrombin
  IC50: 2040 nM
[4]
  IC50: 20.7 µM
[5]
  half-life: 45 min
Coagulation factor XI
  IC50: 6 nM
[6]
  Vd: 0.236 L/kg
Plasma kallikrein
  IC50: 10 nM
Coagulation factor X
  IC50: 1.6 µM

## CCOC(=O)C(Cc1ccccc1)NC(=O)NN[C@@H](Cc1ccccc1)C(=O)N[C@H](C(=O)N[C@@H](CCCNC(=N)N)C(=O)c1nccs1)C(C)C (some centres undefined)
Prothrombin
  IC50: 2100 nM
Coagulation factor XI
  IC50: 258 nM
Coagulation factor X
  IC50: 14.3 µM

## CC(C)C[C@H](NC(=O)NCc1ccc(Cl)c(Cl)c1)C(=O)N[C@H](C(=O)N[C@@H](CCCNC(=N)N)C(=O)c1nccs1)C1CCCCC1
Prothrombin
  IC50: 7700 nM
Coagulation factor XI
  IC50: 340 nM
Coagulation factor X
  IC50: > 200 µM

## CC(C)[C@H](NC(=O)[C@H](Cc1ccccc1)NNC(=O)Cc1ccco1)C(=O)N[C@@H](CCCNC(=N)N)C(=O)c1nccs1
Coagulation factor XI
  IC50: 2600 nM
